TNAP inh hiacc: inhibitors of human TNAP at high phosphate acceptor concentration. P05186. purified TNAP, CDP-star luminescence, 1 M DEA. inhibition, % at 20 µM. actives 0.03% (n = 200,000). AID 1135;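 active = over 50% inhibition of tissue-nonspecific alkaline phosphatase at 20 µM in the single-dose screen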;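 note: plate controls were DMSO wells for no effect and EDTA-quenched wells as full inhibition for full effect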
Target sequence (P05186 whole entry, looked up): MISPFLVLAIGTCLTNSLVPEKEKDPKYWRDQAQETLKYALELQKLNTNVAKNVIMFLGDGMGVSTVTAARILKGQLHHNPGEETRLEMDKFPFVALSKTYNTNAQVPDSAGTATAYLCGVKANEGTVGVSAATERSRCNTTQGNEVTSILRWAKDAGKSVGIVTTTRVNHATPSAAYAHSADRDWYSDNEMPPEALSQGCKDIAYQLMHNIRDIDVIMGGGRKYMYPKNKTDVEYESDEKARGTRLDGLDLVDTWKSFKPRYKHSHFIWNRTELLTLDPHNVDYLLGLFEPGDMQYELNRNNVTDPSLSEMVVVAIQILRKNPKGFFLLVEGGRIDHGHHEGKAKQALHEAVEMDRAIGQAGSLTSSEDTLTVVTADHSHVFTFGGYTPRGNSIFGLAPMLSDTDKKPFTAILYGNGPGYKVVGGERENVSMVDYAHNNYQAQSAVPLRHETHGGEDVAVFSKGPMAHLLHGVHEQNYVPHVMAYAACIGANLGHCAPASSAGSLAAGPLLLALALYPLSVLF
TNAP inh no acc: inhibitors of human TNAP without phosphate acceptor; purified TNAP, CDP-star luminescence, 30 min; inhibition, % at 20 µM; actives 0.26% (n = 200,000);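 active = tissue-nonspecific alkaline phosphatase inhibition above about 50% at 20 µM in the single-dose screen, limit read from the data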;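 note: 0% = DMSO negative control and 100% = EDTA positive control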
PMI act satM6P: activators of human phosphomannose isomerase at near-saturating mannose 6-phosphate; coupled PMI enzyme assay, resazurin fluorescence, 20 min; hits give high values; 1 = untreated enzyme, 0 = substrate-free blank; actives 0.34% (n = 190,000); activation factor at 20 µM; P34949;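 active = activation factor of 2 or more at 20 µM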
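Material: human phosphomannose isomerase with PGI, G6PDH, diaphorase coupling enzymes. Quantity: 15 ng/mL PMI. Medium: HEPES pH 7.4 buffer with MgCl2 and Tween-20. Reagent: Near-saturating mannose-6-phosphate, 1.0 mM. Compound: 20 µM single dose. Times: enzyme reaction with compound 20 min at room temperature. Detection: resorufin fluorescence at Ex 544/Em 590 nm.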
TNAP act hi DEA: increases human TNAP activity under high phosphate acceptor concentration | P05186 | purified TNAP, CDP-star luminescence, 1 M DEA, 30 min; hits give high values; 0 = EDTA background, 1 = DMSO-only activity | activation factor at 20 µM | 200,000 tested, under 10 active | AID 1136;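 active = activation factor at least 2 at 20 µM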
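system = human TNAP | amount = enzyme diluted 1/800 final | reagent = 100 µM CDP-star substrate | signal = luminescent substrate turnover signal | dosing = one dose, 20 µM | benchmarks = EDTA negative control, DMSO positive control | measure = activation factor | timing = 30 min reaction, room temperature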
PMI activator: increases human mannose-6-phosphate isomerase activity; P34949; purified human PMI, coupled resazurin fluorescence, 20 min; hits give high values; 1 = vehicle control, 0 substrate-free wells; activation factor at 20 µM; actives 0.005% (n = 190,000);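 active = activation factor of 2 or more at 20 µM, relative to plate controls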
Numbers without * were called inactive; . = not tested or not shown. Shown are actives, neighbours in structure and some others; about 0.6% of the full set was active somewhere.

SMILES	TNAP inh hiacc	TNAP inh no acc	PMI act satM6P	TNAP act hi DEA	PMI activator
Cc1ccc(-c2cc(-c3n[nH]c(=S)o3)c3ccccc3n2)cc1	-0.1	4.9	2.2*	1	1.5
COC(=O)C(N)Cc1ccc(O)c(O)c1 (configuration not stated)	4.3	47.1	0.5	1	0.4
CCCCC(=O)Nc1ccc(Br)cc1C(=O)O	-3.3	-11.9	1.3	1	1.1
Cc1ccc(C(=O)NS(=O)(=O)c2ccc(N=NN(C)C)cc2)cc1	-3.0	-4.5	2*	1	1.6
Nc1cccc(-n2cccc2)c1	-4.2	-6.0	0.5	1	0.9
CCCCn1c(SCC(=O)c2ccc(O)c(O)c2)nc2ccsc2c1=O	19.3	96.5*	1	0.8	0.6
Cc1ccc2c(C)cc(=S)[nH]c2c1	-6.8	-3.6	2.8*	1.1	1.8
Cc1ccc(S(=O)(=O)/N=C(\Nc2cc(C)on2)c2ccc(Cl)cc2)cc1	-0.9	-3.9	1	1	1
CC(=O)c1ccc(N2C(=O)C3C(C2=O)C(C(=O)c2ccc(Cl)cc2)N2CCCC32)cc1 (configuration not stated)	-4.2	-2.2	2*	1	1.6
O=C1CC(NNc2ccccc2)C(=O)N1c1ccccc1 (configuration not stated)	-2.5	1.1	2.5*	1	1.7
COC(=O)c1n[nH]c2ccccc12	-7.7	55.3*	1	1.1	1.1
O=S(=O)(/N=C(/Sc1ccccc1)c1ccccc1)c1ccccc1	-5.2	16.6	1.1	1.1	1
CCC(C)(C)NC(=O)C(c1ccncc1)N(C(=O)c1sc(C)nc1C)c1ccc(C)cc1 (configuration not stated)	-7.3	-12.5	1	1.1	1
N#Cc1ccccc1Oc1ccccc1C=O	-5.0	-11.8	1	1.1	1
C/C(=N\NC(N)=O)c1ccc(-n2ccnc2)cc1	-3.7	-0.9	1.1	1	1.1
COc1ccc(N=Nc2nc3ccc(Br)cc3n2C)cc1	14.1	14.0	2.2*	0.9	1.4
Cc1cc(-c2cccs2)n[nH]1	-2.7	41.0	1	1	0.9
Cc1ccc(N2C(=O)[C@@H]3[C@H](C2=O)C2CCCN2[C@@H]3C(=O)c2ccccc2)cc1 (some centres not stated)	-5.9	-12.3	2*	1.1	1.5
CCOc1ccc(C2=Nn3c(nnc3-c3ccccc3OC)SC2)cc1	-4.0	-1.5	1	1	1.1
O=C1CCN(N=Nc2cccc(Cl)c2)N1	3.9	-4.5	2.2*	1	1.8
COc1ccc(OC)c(S(=O)(=O)Nc2cnc3ccccc3c2)c1	82.1*	94.3*	1	0.2	0.9
O=C(O)CCCCCn1c(SCC(=O)c2ccc(O)c(O)c2)nc2ccsc2c1=O	28.0	94.1*	1.1	0.7	0.7
OCCC1CN(Cc2cn[nH]c2C2CCCCC2)CCN1C1CCCCC1 (configuration not stated)	-0.3	4.8	.	1	.
CCC1CCCCN1C(=O)COC(=O)c1n[nH]c2ccccc12 (configuration not stated)	-1.7	56.4*	1.1	1	1
Cc1nc2c3cnn(-c4ccccc4)c3ncn2n1	-1.9	54.0*	1	1	1
SMILES	TNAP inh hiacc	TNAP inh no acc	PMI act satM6P	TNAP act hi DEA	PMI activator
O=C(Nc1ncccn1)C1CCCCC1	-3.5	-5.1	1	1	0.9
O=C(Nc1ccc(Cl)c(Cl)c1)Nc1ccccc1NS(=O)(=O)c1cccs1	-0.9	5.8	1	1	0.9
CN(C(=O)CSc1nc(N)c2c3c(sc2n1)CSC(C)(C)C3)c1ccccc1	-1.6	-10.7	1.1	1	1
O=C(CSc1nnnn1-c1ccc(F)cc1)c1ccc(O)c(O)c1	14.8	75.3*	1	0.9	0.7
CC(C)OC(=O)C(=O)NNc1ccccc1	-5.6	-12.0	1	1.1	0.9
O=C(O)Cc1sc(Nc2ccccc2)nc1-c1ccc(Cl)cc1	-3.0	-8.1	2.5*	1	1.6
Cc1ccc(NC2CC(=O)N(c3ccc(C)cc3)C2=O)cc1 (configuration not stated)	-5.5	0.2	1	1.1	1.1
Cc1ccc(NNC2CC(=O)N(c3cccc(Cl)c3)C2=O)cc1 (configuration not stated)	-2.2	-3.7	2.6*	1	1.7

Bioassay records as filed in PubChem BioAssay.
